Assay results published in ChEMBL document CHEMBL3244407, “Synthesis of spiro[tetralin-2,2'-pyrrolidine] and spiro[indan-2,2'-pyrrolidine] derivatives as potential analgesics” (J Med Chem, 1978).
Calls of active or inactive are those of the source. The rule behind the calls is not given here.

Legend:
[1] = organism: Mus musculus; test: Effect on locomotor activity in mouse; assay type: functional, organism-based
[2] = test system: Mus musculus; test: Antidepressant activity in mouse assessed as reversal of reserpine-induced hypothermia measured as cumulative temperature rise at 30 mg/kg administered 17 hrs post reserpine-challenge; assay type: functional
Summary of the method: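 Groups of six mice pretreated with reserpine 2 mg/kg sc; compound given 17 h later. Gastric temperature read just before dosing (t0) and at 2, 4 and 6 h. Cumulative rise T = (t2 + t4 + t6) − 3t0, averaged per group, in °C.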

[3] = test system: Mus musculus; test: Analgesic activity in mouse assessed as inhibition of acetic acid-induced writhing response at 30 mg/kg, po administered 30 mins prior to acetic acid-challenge relative to control; assay type: functional
Summary of the method: (§1)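 Mice in groups, dosed orally with vehicle or compound; 30 min later given dilute acetic acid ip (0.4 mL, 0.25%). Total squirming movements counted.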

[4] = organism: Mus musculus; test: Effect on CNS activity in mouse by maximal metrazole shock test; assay type: functional, organism-based; conditions: Central nervous system
[5] = organism: Mus musculus; test: Neurotoxicity in mouse by stationary rod test; assay type: toxicity, organism-based; conditions: in vivo
[6] = organism: Mus musculus; test: Effect on CNS activity in mouse by maximal electroshock test; assay type: functional, organism-based; conditions: Central nervous system
[7] = organism: Mus musculus; test: Analgesic activity in mouse by hot-plate test; assay type: functional
[8] = organism: Mus musculus; test: animal or person; assay type: functional; conditions: route oral
[9] = test system: Mus musculus; test: Analgesic activity in mouse assessed as inhibition of acetic acid-induced writhing response at 100 mg/kg, po administered 30 mins prior to acetic acid-challenge relative to control; assay type: functional; summary of the method: as §1

| Compound | Activity [1] | T [2] [°C] | inhibition in vivo at 30 mg/kg [3] [%] | Activity [4] | Activity [5] | Activity [6] | ED50 [7] [mg/kg] | inhibition in vivo at 10 mg/kg [8] [%] | inhibition in vivo at 100 mg/kg [9] [%] |
| --- | --- | --- | --- | --- | --- | --- | --- | --- | --- |
| Br.COc1ccc2c(c1)CCC1(CCCN1C)C2 (stereo not given) | inactive | 1.2 | 75 | inactive | Non-toxic | inactive | – | – | – |
| Br.Oc1ccc2c(c1)CCC1(CCCN1)C2 (stereo not given) | inactive | 0.7 | 0 | inactive | Non-toxic | inactive | – | – | – |
| Cl.c1ccc2c(c1)CC1(CCCN1)C2 | inactive | 5.1 | – | inactive | Non-toxic | inactive | > 30 | 50 | – |
| Br.CN1CCCC12CCc1cc(O)ccc1C2 (stereo not given) | inactive | 0.7 | 75 | inactive | Non-toxic | inactive | – | – | – |
| Cl.c1ccc2c(c1)CCC1(CCCN1)C2 (stereo not given) | inactive | 4.5 | – | inactive | Non-toxic | inactive | 7.1 | 100 | – |
| CN1CCCC12CCc1ccccc1C2.Cl (stereo not given) | inactive | 2.7 | – | inactive | Non-toxic | inactive | 7.4 | 100 | – |
| CN(C)CCCN1c2ccccc2CCc2ccccc21 [IMIPRAMINE] | – | 8 | 50 | – | – | – | – | – | – |
| CN1CC[C@]23c4c5ccc(O)c4O[C@H]2[C@@H](O)C=C[C@H]3[C@H]1C5.Cl [MORPHINE HYDROCHLORIDE] | – | 0.3 | – | – | – | – | – | 100 | – |
| COc1ccc2c(c1)CCC1(CCCN1)C2.Cl (stereo not given) | inactive | 0.2 | 50 | inactive | Non-toxic | inactive | – | – | – |
| CN1CCCC12Cc1ccccc1C2.Cl | inactive | 5.1 | – | inactive | Non-toxic | inactive | – | – | 50 |
